ChEMBL document CHEMBL1145248, “Design, new synthesis, and calcilytic activity of substituted 3H-pyrimidin-4-ones” (Bioorg Med Chem Lett, 2005)

What follows are compounds tested against T1, Extracellular calcium-sensing receptor (Homo sapiens, UniProt P41180) (assay: Inhibitory concentration was evaluated for in vitro calcilytic activity against human calcium receptor).
T1 sequence (P41180 whole entry): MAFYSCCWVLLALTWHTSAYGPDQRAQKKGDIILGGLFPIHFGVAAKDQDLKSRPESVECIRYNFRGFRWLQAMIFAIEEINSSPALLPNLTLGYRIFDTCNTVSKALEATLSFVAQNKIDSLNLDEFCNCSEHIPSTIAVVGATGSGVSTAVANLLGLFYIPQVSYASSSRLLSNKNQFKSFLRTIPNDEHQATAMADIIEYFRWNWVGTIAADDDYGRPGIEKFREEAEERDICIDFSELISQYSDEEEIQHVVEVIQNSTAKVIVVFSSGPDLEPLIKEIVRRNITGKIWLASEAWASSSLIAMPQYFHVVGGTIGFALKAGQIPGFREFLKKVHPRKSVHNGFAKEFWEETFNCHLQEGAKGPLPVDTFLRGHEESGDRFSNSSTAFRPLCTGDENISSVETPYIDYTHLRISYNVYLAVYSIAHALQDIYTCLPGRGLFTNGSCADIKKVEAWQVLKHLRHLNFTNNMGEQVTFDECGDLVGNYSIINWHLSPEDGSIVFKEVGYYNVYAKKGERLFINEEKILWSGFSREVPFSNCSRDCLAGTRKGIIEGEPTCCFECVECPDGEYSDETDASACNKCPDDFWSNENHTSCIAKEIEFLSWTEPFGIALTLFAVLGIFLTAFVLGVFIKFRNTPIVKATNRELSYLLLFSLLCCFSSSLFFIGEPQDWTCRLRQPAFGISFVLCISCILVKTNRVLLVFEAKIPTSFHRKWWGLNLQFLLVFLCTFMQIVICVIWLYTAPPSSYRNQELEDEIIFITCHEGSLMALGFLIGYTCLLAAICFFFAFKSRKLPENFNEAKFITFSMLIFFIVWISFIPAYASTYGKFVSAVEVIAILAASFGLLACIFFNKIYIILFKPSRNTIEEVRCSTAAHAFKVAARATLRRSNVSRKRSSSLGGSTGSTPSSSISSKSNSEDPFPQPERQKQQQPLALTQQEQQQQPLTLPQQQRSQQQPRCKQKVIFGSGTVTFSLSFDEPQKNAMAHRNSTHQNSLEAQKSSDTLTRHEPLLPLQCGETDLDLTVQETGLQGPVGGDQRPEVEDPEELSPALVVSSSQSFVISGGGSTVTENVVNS
How it was run: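 HEK 293 4.0-7 cells stably expressing human CaR, loaded with fluo-3. Intracellular Ca2+ rise triggered by raising extracellular Ca2+ from 1.0 to 1.3 mM. Peak fluorescence normalized to the response without compound. Eight concentrations tested in duplicate, top concentration 30 µM. IC50 normalized to an internal reference standard run in parallel in each assay.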

Row | Structure (SMILES) | IC50 [nM]
1 | Cc1nc(-c2ccccc2O)n(CCc2cccc(F)c2)c(=O)c1C | 170
2 | CCc1c(C)nc(-c2ccccc2O)n(CCc2ccccc2F)c1=O | 97
3 | CCCc1c(C)nc(-c2ccccc2O)n(CCc2cccc(F)c2)c1=O | 140
4 | CCc1c(C)nc(-c2ccccc2O)n(CCc2ccccc2)c1=O | 100
5 | O=c1c2c(nc(-c3ccccc3O)n1CCc1ccccc1)CCC2 | 200
6 | Cc1nc(-c2ccccc2O)n(CCc2ccccc2)c(=O)c1C | 200

The remaining compounds from weak to strong by IC50, led by results:

Row | IC50 [nM] | Structure (SMILES)
7 | 1900 | Cc1cc(=O)n(CCc2ccccc2)c(-c2ccccc2O)n1
8 | 1600 | Cc1cc(=O)n(CCc2ccccc2F)c(-c2ccccc2O)n1
9 | 1100 | Cc1cc(=O)n(CCc2cccc(F)c2)c(-c2ccccc2O)n1
10 | 800 | Cc1c(C(F)(F)F)nc(-c2ccccc2O)n(CCc2ccccc2)c1=O
11 | 200 | O=c1c2c(nc(-c3ccccc3O)n1CCc1cccc(F)c1)CCC2
12 | 140 | O=c1c2c(nc(-c3ccccc3O)n1CCc1ccccc1)CCCC2
13 | 95 | Cc1nc(-c2ccccc2O)n(CCc2cccc(F)c2)c(=O)c1C(C)C
